# Measurements from PMC10693930 (Biochemistry, 2023).
# Columns and labels:
# Format in all cases: biochemical
# WT SaPC [1] = target: T1, WT SaPC (Staphylococcus aureus, UniProt A0A0H3JRU9); experiment: Pyruvate carboxylation assay; conditions: for EC50: Ka (apparent activation constant)
# K46A SaPC [2] = target: T2, K46A SaPC (Staphylococcus aureus, UniProt A0A0H3JRU9, K46A); experiment: Pyruvate carboxylation assay
# E418A SaPC [3] = target: T3, E418A SaPC (Staphylococcus aureus, UniProt A0A0H3JRU9, E418A); experiment: Pyruvate carboxylation assay; conditions: up to 4 mM acetyl-CoA and 30 mM CoA
# R21A SaPC [4] = target: T4, R21A SaPC (Staphylococcus aureus, UniProt A0A0H3JRU9, R21A); experiment: Pyruvate carboxylation assay
# K411A SaPC [5] = target: T5, K411A SaPC (Staphylococcus aureus, UniProt A0A0H3JRU9, K411A); experiment: Pyruvate carboxylation assay
# WT SaPC [6] = target: T1, WT SaPC; experiment: ADP phosphorylation assay
# K411A SaPC [7] = target: T5, K411A SaPC; experiment: ADP phosphorylation assay
# WT SaPC [8] = target: T1, WT SaPC; experiment: Pyruvate carboxylation inhibition assay with CT domain inhibitors
# Outline: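 WT SaPC (5 μg/mL) was pre-incubated with inhibitor and acetyl-CoA, and the reaction was started with 10× substrate mix (final 25 mM NaHCO3, 2.5 mM ATP, 12 mM pyruvate). MDH-coupled (10 U/mL MDH, 0.12 mM NADH); change in A340 monitored. Inhibitor 0–1 mM or 0–50 mM by compound. MDH-only controls. Triplicate; SD of three trials.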
# R21A SaPC [9] = target: T4, R21A SaPC; experiment: Pyruvate carboxylation inhibition assay with CT domain inhibitors; conditions: 2.5 mM acetyl-CoA vs none
# K46A SaPC [10] = target: T2, K46A SaPC; experiment: as above; conditions: 2.5 mM acetyl-CoA vs none
# E418A SaPC [11] = target: T3, E418A SaPC; experiment: as above
# [12] = Acyl-CoA + 20 mM L-aspartate, Table 1
Structure (SMILES),h (Hill coefficient) (WT SaPC [1]; [12]),"h (Hill coefficient) (WT SaPC [1]; Acyl-CoA alone, Table 1)",EC50 (WT SaPC [1]; [12]) [µM],"EC50 (WT SaPC [1]; WT SaPC, Table 2 series) [µM]","increase of apparent Ka in the presence of L-aspartate (WT SaPC [1]; WT SaPC, 20 mM L-aspartate vs none)",EC50 (K46A SaPC [2]) [µM],activation of pyruvate carboxylation (E418A SaPC [3]),EC50 (R21A SaPC [4]) [µM],EC50 (K411A SaPC [5]) [µM],EC50 (WT SaPC [6]) [µM],EC50 (K411A SaPC [7]) [µM],"change of potency in the presence of acetyl-CoA (WT SaPC [8]; SaPC, CT domain inhibitors)","increase in the IC50 for oxalate inhibition (WT SaPC [8]; WT SaPC, acetyl-CoA at ~7 times the Ka value (10 μM, Figure 6C))","increase in the IC50 for oxalate inhibition (WT SaPC [8]; WT SaPC, in the presence of CoA (500 μM, Figure 6B))","change of the IC50 for oxalate inhibition (WT SaPC [8]; WT SaPC, in the presence of L-aspartate (5 mM, Figure 6B))","increase in the IC50 for oxalate inhibition (WT SaPC [8]; WT SaPC, saturating acetyl-CoA vs none) [fold]",increase in the IC50 for oxalate inhibition (R21A SaPC [9]) [fold],increase in the IC50 for oxalate inhibition (K46A SaPC [10]) [fold],inhibition of pyruvate carboxylation (E418A SaPC [11]),change of inhibition in the presence of acetyl-CoA (E418A SaPC [11]; 500 μM acetyl-CoA)
CC(C)(COP(=O)(O)OP(=O)(O)OC[C@H]1O[C@@H](n2cnc3c(N)ncnc32)[C@H](O)[C@@H]1OP(=O)(O)O)[C@@H](O)C(=O)NCCC(=O)NCCS [CoA],1.8 ± 0.2,1.4 ± 0.2,130 ± 10,49 ± 7,~ 4 fold,1500 ± 100,unresponsive to activation,1800 ± 53,100 ± 4.8,320 ± 30,420 ± 30,,,,,,,,,
O=C(O)C(=O)O [oxalate],,,,,,,,,,,,significantly reduced potency,~ 6 fold,~ 13 fold,did not alter,> 20,8,8,inhibited,unchanged
